Reference: ChEMBL document CHEMBL1128411, “Conformationally defined 6-s-trans-retinoic acid analogs. 2. Selective agonists for nuclear receptor binding and transcriptional activity” (J Med Chem, 1995)

Legend:
[1] = target: T1, Retinoic acid receptor gamma (Mus musculus, UniProt P18911); test: Inhibition of binding to murine Retinoic acid receptor RAR gamma
T1 sequence (P18911 whole entry): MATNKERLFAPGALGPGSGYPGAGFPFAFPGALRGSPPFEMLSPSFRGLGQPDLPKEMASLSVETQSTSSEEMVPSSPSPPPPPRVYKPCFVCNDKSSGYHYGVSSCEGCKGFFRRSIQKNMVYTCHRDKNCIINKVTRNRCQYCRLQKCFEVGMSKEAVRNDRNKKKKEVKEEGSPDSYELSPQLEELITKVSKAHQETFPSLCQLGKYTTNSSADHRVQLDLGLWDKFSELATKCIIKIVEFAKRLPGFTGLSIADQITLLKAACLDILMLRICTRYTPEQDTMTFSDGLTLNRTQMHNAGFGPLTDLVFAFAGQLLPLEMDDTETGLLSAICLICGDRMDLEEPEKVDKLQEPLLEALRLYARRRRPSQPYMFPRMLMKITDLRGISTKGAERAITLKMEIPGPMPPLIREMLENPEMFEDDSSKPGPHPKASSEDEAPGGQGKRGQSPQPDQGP
How it was run: (§1)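 Nucleosol fractions from COS-1 cells transfected with mouse RARα, β or γ cDNA in pSG5 were incubated with 5 nM [3H]-(all-E)-RA at 4 °C for 4 h. Competitor in ethanol was added at nine concentrations (0–10 μM) in duplicate. Bound label was separated on PD-10 desalting columns and counted by scintillation. IC50 came from a fit of percent specific binding.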

[2] = target: T2, Retinoic acid receptor beta (Mus musculus, UniProt P22605); test: Inhibition of murine Retinoic acid receptor RAR beta; how it was run: as §1
T2 sequence (P22605 whole entry): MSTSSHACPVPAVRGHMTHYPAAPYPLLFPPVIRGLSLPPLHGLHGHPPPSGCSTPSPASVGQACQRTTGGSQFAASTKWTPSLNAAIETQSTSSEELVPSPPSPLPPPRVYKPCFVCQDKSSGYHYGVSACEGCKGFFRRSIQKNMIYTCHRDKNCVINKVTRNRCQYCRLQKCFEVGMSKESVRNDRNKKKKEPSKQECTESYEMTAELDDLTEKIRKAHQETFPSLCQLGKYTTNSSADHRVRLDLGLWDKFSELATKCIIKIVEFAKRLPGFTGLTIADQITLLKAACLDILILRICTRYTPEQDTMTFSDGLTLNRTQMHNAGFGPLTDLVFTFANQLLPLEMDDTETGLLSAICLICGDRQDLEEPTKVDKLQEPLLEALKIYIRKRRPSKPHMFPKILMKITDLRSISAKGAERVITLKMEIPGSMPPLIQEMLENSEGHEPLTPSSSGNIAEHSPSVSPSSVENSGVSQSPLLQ

[3] = target: T3, Retinoic acid receptor RXR-alpha (Homo sapiens, UniProt P19793); test: Binding affinity for human Retinoid X receptor RXR alpha
T3 sequence (P19793 whole entry): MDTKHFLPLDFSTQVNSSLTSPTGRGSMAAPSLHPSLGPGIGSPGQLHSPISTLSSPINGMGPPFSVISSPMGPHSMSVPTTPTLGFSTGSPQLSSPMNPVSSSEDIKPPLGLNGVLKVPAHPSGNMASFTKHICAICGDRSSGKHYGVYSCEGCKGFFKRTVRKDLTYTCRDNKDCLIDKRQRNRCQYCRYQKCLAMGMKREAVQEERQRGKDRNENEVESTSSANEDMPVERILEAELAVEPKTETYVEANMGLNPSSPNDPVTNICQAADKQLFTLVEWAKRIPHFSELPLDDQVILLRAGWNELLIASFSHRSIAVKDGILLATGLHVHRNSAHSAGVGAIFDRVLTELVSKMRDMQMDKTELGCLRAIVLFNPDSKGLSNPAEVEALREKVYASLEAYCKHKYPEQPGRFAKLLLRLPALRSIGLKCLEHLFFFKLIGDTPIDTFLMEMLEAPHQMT
How it was run: (§2)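 Equilibrium fluorometric titration at 25 °C of recombinant E. coli-expressed apo-proteins (mCRABP-I, mCRABP-II, or hRXRα DEF ligand-binding domain). Ligands came from ethanol stocks, with concentrations set by UV/vis in hexane. Tryptophan fluorescence quenching was read and corrected for inner filter effects. A survey was run at 10^-6 M protein to check stoichiometry.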

[4] = target: T4, Retinoic acid receptor RXR-alpha (Mus musculus, UniProt P28700); test: Inhibition of binding to murine Retinoid X receptor RXR alpha
T4 sequence (P28700 whole entry): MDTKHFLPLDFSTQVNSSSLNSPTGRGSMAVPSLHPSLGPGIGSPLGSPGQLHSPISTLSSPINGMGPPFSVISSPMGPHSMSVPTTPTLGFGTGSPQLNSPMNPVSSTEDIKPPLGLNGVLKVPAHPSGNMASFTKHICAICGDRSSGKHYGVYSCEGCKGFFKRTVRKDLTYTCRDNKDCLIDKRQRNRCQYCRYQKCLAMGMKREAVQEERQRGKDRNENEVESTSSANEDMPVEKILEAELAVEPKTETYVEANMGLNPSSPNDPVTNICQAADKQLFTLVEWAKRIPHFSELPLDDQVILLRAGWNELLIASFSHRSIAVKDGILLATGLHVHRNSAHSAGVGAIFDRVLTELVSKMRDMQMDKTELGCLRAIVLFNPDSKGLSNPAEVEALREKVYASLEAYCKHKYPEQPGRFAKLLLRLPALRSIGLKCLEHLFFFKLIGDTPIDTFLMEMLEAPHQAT

[5] = target: T5, Cellular retinoic acid-binding protein 2 (Mus musculus, UniProt P22935); test: Binding affinity for mouse Cytoplasmic retinoic acid binding protein type 2; how it was run: as §2
T5 sequence (P22935 whole entry): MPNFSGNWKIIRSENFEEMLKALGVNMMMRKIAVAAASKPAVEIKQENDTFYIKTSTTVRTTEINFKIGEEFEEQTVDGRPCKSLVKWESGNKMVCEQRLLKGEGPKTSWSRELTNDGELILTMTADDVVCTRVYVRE

[6] = target: Cellular retinoic acid-binding protein 1 (Mus musculus, UniProt P62965); test: Binding affinity for mouse Cytoplasmic retinoic acid binding protein type 1; how it was run: as §2
Sequence of Cellular retinoic acid-binding protein 1 (P62965 whole entry): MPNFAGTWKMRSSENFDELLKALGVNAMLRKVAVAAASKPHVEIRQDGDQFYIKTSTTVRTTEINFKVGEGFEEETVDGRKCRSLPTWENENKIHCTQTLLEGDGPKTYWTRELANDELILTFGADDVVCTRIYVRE

- IC50 [1]: 10 nM
- IC50 [2]: 6 nM
- Kd [3]: > 200 nM
- IC50 [4]: > 1000 nM
- Kd [5]: 1.4 nM
- Kd [6]: 0.3 nM
Structure (SMILES): CCC1=C(C(C)C)/C(=C/C(C)=C/C=C/C(C)=C/C(=O)O)CCC1
